Experimental data from ChEMBL document CHEMBL1132335, “Discovery and synthesis of (S)-3-[2-(3,4-dimethoxyphenyl)ethoxy]-2- (4,6-dimethylpyrimidin-2-yloxy)-3,3-diphenylpropionic acid (LU 302872), a novel orally active mixed ET(A)/ET(B) receptor antagonist” (J Med Chem, 1999).
pKi: −log10 of the molar value.

Columns and labels:
[1] = target: T1, Endothelin receptor, ET-A/ET-B (Homo sapiens) (UniProt P24530+P25101); experiment: Selectivity for Endothelin A receptor compared to Endothelin B receptor.; format: protein assay
[2] = target: T2, Endothelin receptor type B (Homo sapiens, UniProt P24530); experiment: Inhibition of [125I]ET-3 (ETB assay) binding to human cloned Endothelin B receptor in CHO cells; format: cell-based
T2 sequence (P24530 whole entry): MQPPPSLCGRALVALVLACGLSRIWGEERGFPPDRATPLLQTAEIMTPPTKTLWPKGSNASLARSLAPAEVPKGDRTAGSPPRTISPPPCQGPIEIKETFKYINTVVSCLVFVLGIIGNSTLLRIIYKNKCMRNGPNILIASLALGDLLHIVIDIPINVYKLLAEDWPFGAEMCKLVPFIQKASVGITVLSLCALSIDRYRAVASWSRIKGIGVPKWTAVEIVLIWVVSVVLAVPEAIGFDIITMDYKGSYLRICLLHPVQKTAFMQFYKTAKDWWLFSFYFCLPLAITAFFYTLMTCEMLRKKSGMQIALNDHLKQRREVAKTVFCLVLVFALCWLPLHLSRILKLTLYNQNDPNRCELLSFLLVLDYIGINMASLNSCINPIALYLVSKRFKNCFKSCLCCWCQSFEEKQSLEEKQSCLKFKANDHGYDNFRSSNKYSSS
In short: (§1)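 CHO cells stably expressing human ETA or ETB receptor; 10–50 µg membrane protein incubated 30 min at 25 °C in 50 mM Tris-HCl pH 7.4, 5 mM MnCl2, 40 µg/mL bacitracin, 0.2% BSA, with 25 pM [125I]ET-1 (ETA) or 25 pM [125I]ET-3 (ETB). Nonspecific binding with 0.1 µM ET-1; filtration, scintillation counting. Triplicate, repeated at least once; Ki by Cheng–Prusoff or nonlinear regression, ±SE.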

Endothelin-1 receptor = target: T3, Endothelin-1 receptor (Homo sapiens, UniProt P25101); experiment: Inhibition of [125I]-ET-1 (ETA assay) binding to human cloned Endothelin A receptor in CHO cells; format: cell-based; in short: as §1
T3 sequence (P25101 whole entry): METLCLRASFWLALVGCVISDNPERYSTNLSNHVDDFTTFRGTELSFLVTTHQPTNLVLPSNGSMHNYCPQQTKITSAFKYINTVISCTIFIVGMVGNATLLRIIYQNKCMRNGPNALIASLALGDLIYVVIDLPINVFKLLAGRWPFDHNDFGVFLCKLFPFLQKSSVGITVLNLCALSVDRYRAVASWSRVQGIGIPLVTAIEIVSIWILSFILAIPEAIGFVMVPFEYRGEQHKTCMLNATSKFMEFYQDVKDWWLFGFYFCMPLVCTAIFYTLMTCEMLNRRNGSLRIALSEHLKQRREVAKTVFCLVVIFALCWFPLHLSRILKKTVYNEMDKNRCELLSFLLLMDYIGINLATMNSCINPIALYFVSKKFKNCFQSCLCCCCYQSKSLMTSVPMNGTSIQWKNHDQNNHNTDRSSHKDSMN

[3] = target: T1, Endothelin receptor, ET-A/ET-B (Homo sapiens); experiment: Compound was tested for inhibition of big ET-induced bronchospasm in drug treated guinea pigs with LU 135252 and balanced ETA/B receptor antagonists at 10 mg/kg oral dose was reported as (AUD 30 min) in mL(min); conditions: Cavia porcellus
Rattus norvegicus [4] = experiment: Inhibition of big ET-induced blood pressure increase in drug treated rats with LU 135252 and 10 mg/Kg of compound given perorally was reported as (AUD 30 min) in mmHg(min); format: functional
In short: (§2)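 Male Sprague–Dawley rats dosed 10 mg/kg p.o.; urethane anesthesia (1.6 g/kg i.p.), tracheotomy 90 min later, carotid artery cannulated for blood pressure, jugular vein for agonist. Big ET-1 20 µg/kg i.v. at 120 min post-dose; pressure recorded over 30 min as area under the data (AUD30min), compared with control; mean ± SEM.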

Rattus norvegicus [5] = experiment: Percent reduction of big ET-induced blood pressure increase in drug treated rats with LU 135252 and 10 mg/Kg of compound given perorally was reported as (AUD 30 min) in mmHg(min); format: functional; in short: as §2
[6] = target: T1, Endothelin receptor, ET-A/ET-B (Homo sapiens); experiment: Compound was tested for %inhibition of big ET-induced bronchospasm in guinea pigs with LU 135252 and balanced ETA/B receptor antagonists at 10 mg/kg oral dose was reported as (AUD 30 min) in mL(min); conditions: Cavia porcellus
[7] = target: T4, Endothelin receptor (Rattus norvegicus) (UniProt P26684+P21451); conditions: Blood, 10 mg/kg
[8] = target: T4, Endothelin receptor (Rattus norvegicus); conditions: Blood, 10 mg/kg; remark: listed apart in the source
[9] = target: T1, Endothelin receptor, ET-A/ET-B (Homo sapiens); conditions: Rattus norvegicus; 30 mg/kg
[10] = target: T1, Endothelin receptor, ET-A/ET-B (Homo sapiens); conditions: Rattus norvegicus; 10 mg/kg
Rattus norvegicus [11] = experiment: Inhibition of big ET-induced blood pressure increase in drug treated rats with 10 mg/Kg of compound given perorally was reported as (AUD 30 min) in mmHg(min); format: functional; in short: as §2

T4 sequence (P21451 whole entry, looked up): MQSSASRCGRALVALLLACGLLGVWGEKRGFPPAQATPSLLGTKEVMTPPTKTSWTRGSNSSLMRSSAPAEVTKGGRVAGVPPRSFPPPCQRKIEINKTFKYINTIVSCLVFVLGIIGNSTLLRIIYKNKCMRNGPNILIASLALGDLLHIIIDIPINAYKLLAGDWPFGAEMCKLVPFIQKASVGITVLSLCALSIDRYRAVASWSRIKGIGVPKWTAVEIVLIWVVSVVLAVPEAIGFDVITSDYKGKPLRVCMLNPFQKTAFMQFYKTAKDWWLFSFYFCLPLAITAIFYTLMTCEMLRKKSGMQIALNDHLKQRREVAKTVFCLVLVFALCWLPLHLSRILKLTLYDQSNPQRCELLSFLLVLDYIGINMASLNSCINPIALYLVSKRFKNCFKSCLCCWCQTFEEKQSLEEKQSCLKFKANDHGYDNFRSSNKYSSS
T4 sequence (P26684 whole entry, looked up): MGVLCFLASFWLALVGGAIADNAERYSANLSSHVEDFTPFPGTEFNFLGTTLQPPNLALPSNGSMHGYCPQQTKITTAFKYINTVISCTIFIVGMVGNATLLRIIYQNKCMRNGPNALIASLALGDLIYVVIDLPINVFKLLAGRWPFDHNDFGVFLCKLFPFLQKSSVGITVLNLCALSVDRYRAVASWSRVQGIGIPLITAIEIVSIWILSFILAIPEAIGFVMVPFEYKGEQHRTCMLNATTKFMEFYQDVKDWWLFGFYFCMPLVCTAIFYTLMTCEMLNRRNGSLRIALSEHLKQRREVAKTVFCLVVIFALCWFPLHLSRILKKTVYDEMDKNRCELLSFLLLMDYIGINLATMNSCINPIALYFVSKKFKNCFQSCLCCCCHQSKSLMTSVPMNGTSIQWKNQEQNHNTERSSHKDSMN

Compound | Ratio [1] | pKi [2] | pKi (Endothelin-1 receptor) | other results
CCc1ccc(C(OCCc2ccc(OC)cc2)(c2ccc(CC)cc2)C(Oc2nc(C)cc(C)n2)C(=O)O)cc1 (stereo not drawn) | 0.8 | 6.71 | 6.60 | –
Cc1cc(C)nc(OC(C(=O)O)C(OCCc2ccc(C(=O)O)cc2)(c2ccccc2)c2ccccc2)n1 (stereo not drawn) | 77 | 6.94 | 8.82 | –
COc1ccc(COC(c2ccccc2)(c2ccccc2)C(Oc2nc(C)cc(C)n2)C(=O)O)cc1OC (stereo not drawn) | 31 | 7.20 | 8.70 | –
COc1ccc(CCOC(c2ccccc2)(c2ccccc2)C(Oc2nc(C)cc(C)n2)C(=O)O)cc1OC (stereo not drawn) | 2 | – | – | Reduction in respiratory volume [3]: 71 mL; BP increase (Rattus norvegicus [4]): 641 mmHg; BP increase (Rattus norvegicus [5]): 58%; Reduction in respiratory volume [6]: 67%
Cc1cc(C)nc(OC(C(=O)O)C(OCCc2ccc(Cl)cc2)(c2ccccc2)c2ccccc2)n1 (stereo not drawn) | 4.7 | 7.03 | – | –
COc1cc(C)nc(OC(C(=O)O)C(OCCc2ccc(OC)c(OC)c2)(c2ccccc2)c2ccccc2)n1 (stereo not drawn) | 6.2 | 7.83 | 8.63 | –
COc1cc(CCOC(c2ccccc2)(c2ccccc2)C(Oc2nc(C)cc(C)n2)C(=O)O)ccc1OCC(=O)O (stereo not drawn) | 12 | 7.62 | 8.72 | BP increase (Rattus norvegicus [4]): 1294 mmHg; BP increase (Rattus norvegicus [5]): 14%
COc1ccc(OC(c2ccccc2)(c2ccccc2)C(Oc2nc(C)cc(C)n2)C(=O)O)cc1OC (stereo not drawn) | 125 | 7.22 | 9.32 | –
CCOc1ccc(CCOC(c2ccccc2)(c2ccccc2)C(Oc2nc(C)cc(C)n2)C(=O)O)cc1OC (stereo not drawn) | 8 | 7.60 | 8.50 | BP increase (Rattus norvegicus [4]): 475 mmHg; BP increase (Rattus norvegicus [5]): 68%
COc1ccccc1Oc1c(NS(=O)(=O)c2ccc(C(C)(C)C)cc2)nc(-c2ncccn2)nc1OCCO | – | – | – | BP increase [7]: 7%; BP increase [8]: 1400 AUD30min
COc1cc(/C=C/COC(c2ccccc2)(c2ccccc2)C(Oc2nc(C)cc(C)n2)C(=O)O)cc(OC)c1OC (stereo not drawn) | 0.4 | 7.70 | 7.32 | –
Cc1ccc(/C=C/COC(c2ccccc2)(c2ccccc2)C(Oc2nc(C)cc(C)n2)C(=O)O)cc1 (stereo not drawn) | – | 6.49 | 7.49 | –
COc1ccc(CCOC(c2ccc(C)cc2)(c2ccc(C)cc2)C(Oc2nc(OC)c3c(n2)OCC3)C(=O)O)cc1 (stereo not drawn) | 0.7 | 7.15 | 6.98 | –
COc1ccc(CCOC(c2ccccc2)(c2ccccc2)C(Oc2nc(C)cc(OC)n2)C(=O)O)cc1 (stereo not drawn) | 11.8 | – | 8.71 | –
CCc1ccc(C(OCCc2ccc(OC)cc2)(c2ccc(CC)cc2)C(Oc2nc(C)cc(OC)n2)C(=O)O)cc1 (stereo not drawn) | 1 | 6.80 | 6.81 | –
Cc1ccc(CCCOC(c2ccccc2)(c2ccccc2)C(Oc2nc(C)cc(C)n2)C(=O)O)cc1 (stereo not drawn) | – | 6.77 | 7.64 | –
COc1cc(C)nc(OC(C(=O)O)C(OCCc2ccc(OC)c(OC)c2)(c2ccc(Cl)cc2)c2ccc(Cl)cc2)n1 (stereo not drawn) | 0.6 | – | – | –
CCc1ccc(C(OCCc2ccc(OC)c(OC)c2)(c2ccc(CC)cc2)C(Oc2nc(C)cc(OC)n2)C(=O)O)cc1 (stereo not drawn) | 1 | 7.40 | 7.41 | –
COc1ccc(CCOC(c2ccccc2)(c2ccccc2)[C@H](Oc2nc(C)cc(C)n2)C(=O)O)cc1OC [FELOPRENTAN] | 2.2 | 8.32 | 8.67 | Reduction in respiratory volume [3]: 46 mL; BP increase (Rattus norvegicus [4]): 583 mmHg; BP increase (Rattus norvegicus [5]): 61%; Reduction in respiratory volume [6]: 79%
Cc1cc(C)nc(OC(C(=O)O)C(OCCc2ccccc2)(c2ccccc2)c2ccccc2)n1 (stereo not drawn) | 9.2 | 6.64 | 7.60 | –
Cc1cc(C)nc(OC(C(=O)O)C(OCCc2ccc(O)cc2)(c2ccccc2)c2ccccc2)n1 (stereo not drawn) | 4.7 | 7.79 | 8.46 | –
COc1cc(CCOC(c2ccccc2)(c2ccccc2)C(Oc2nc(C)cc(C)n2)C(=O)O)cc(OC)c1OC (stereo not drawn) | 2.3 | 8.49 | 8.86 | BP increase (Rattus norvegicus [4]): 1123 mmHg; BP increase (Rattus norvegicus [5]): 25%
Cc1ccc(CCOC(c2ccccc2)(c2ccccc2)C(Oc2nc(C)cc(C)n2)C(=O)O)cc1 (stereo not drawn) | – | 7.26 | 7.49 | –
COc1ccc(CCOC(c2ccccc2)(c2ccccc2)C(Oc2nc(C)cc(C)n2)C(=O)O)cc1 (stereo not drawn) | 4 | 7.62 | – | BP increase (Rattus norvegicus [4]): 976 mmHg; BP increase (Rattus norvegicus [5]): 33%
COc1ccc(CCOC(c2ccc(Cl)cc2)(c2ccc(Cl)cc2)C(Oc2nc3c(c(OC)n2)CCC3)C(=O)O)cc1OC (stereo not drawn) | 0.7 | 6.67 | 6.54 | –
COc1cc(OC)nc(O[C@H](C(=O)O)C(OC)(c2ccccc2)c2ccccc2)n1 [DARUSENTAN] | – | – | – | Reduction in respiratory volume [9]: 172 mL; Reduction in respiratory volume [10]: 19 mL; BP increase (Rattus norvegicus [11]): 636 mmHg
